Measurements reported in ChEMBL document CHEMBL3808334, “Synthesis and in vitro evaluation of novel triazine analogues as anticancer agents and their interaction studies with bovine serum albumin” (Eur J Med Chem, 2016).

What was measured:
SN12C [1] = experiment: Growth inhibition of human SN12C cells assessed as cell growth at 10^-7 M incubated for 48 hrs by sulforhodamine B assay; format: functional; conditions: read-out: Activity
[2] = Growth inhibition of human MOLT4 cells assessed as cell growth at 10^-5 M incubated for 48 hrs by sulforhodamine B assay; format: functional; conditions: MOLT-4, 48 h, read-out: Activity
MDA-MB-231 [3] = experiment: Growth inhibition of human MDA-MB-231 cells incubated for 48 hrs by sulforhodamine B assay; format: functional; conditions: MDA-MB-231, 48 h
In short: (§1)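 Cells were plated at 5,000–40,000 per well according to doubling time and preincubated 24 h at 37 °C in 5% CO2; time-zero plates were then TCA-fixed. Five concentrations (10-fold or ½-log dilutions, DMSO stock) were incubated 48 h. Cells were TCA-fixed, stained with 0.4% SRB and read at 515 nm. GI50 was taken where [(Ti−Tz)/(C−Tz)]×100 = 50.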

[4] = Growth inhibition of human Hs 578T cells incubated for 48 hrs by sulforhodamine B assay; format: functional; in short: as §1
U-251 [5] = experiment: Growth inhibition of human U251 cells assessed as cell growth at 10^-8 M incubated for 48 hrs by sulforhodamine B assay; format: functional; conditions: U-251, 48 h, read-out: Activity
CCRF-CEM [6] = experiment: Growth inhibition of human CCRF-CEM cells assessed as cell growth at 10^-5 M incubated for 48 hrs by sulforhodamine B assay; format: functional; conditions: read-out: Activity
In short: (§2)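 Leukemia line in the five-dose format: five concentrations from 10-fold or ½-log serial dilutions. Plated at 5,000–40,000 cells per well, preincubated 24 h, then compound added for 48 h at 37 °C, 5% CO₂. Sulforhodamine B absorbance read at 515 nm. Growth is computed against time-zero (Tz) and control (C) readings; GI₅₀ is where [(Ti−Tz)/(C−Tz)]×100 = 50.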

[7] = Growth inhibition of human UO31 cells assessed as cell growth at 10^-6 M incubated for 48 hrs by sulforhodamine B assay; format: functional; conditions: UO-31, 48 h, read-out: Activity
ACHN = experiment: Growth inhibition of human ACHN cells assessed as cell growth at 10^-5 M incubated for 48 hrs by sulforhodamine B assay; format: functional; conditions: read-out: Activity
In short: (§3)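 Five-dose assay: five concentrations from 10-fold or ½-log serial dilutions. Cells are plated at 5,000–40,000 per well according to doubling time, grown 24 h, then exposed 48 h at 37 °C, 5% CO₂. Fixed with cold 50% TCA (final addition) for 60 min at 4 °C and stained with 0.4% SRB in 1% acetic acid. Bound dye is solubilized in 10 mM Tris base and read at 515 nm. GI₅₀ is where [(Ti−Tz)/(C−Tz)]×100 = 50, with a time-zero plate as Tz.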

CCRF-CEM [8] = experiment: Growth inhibition of human CCRF-CEM cells assessed as cell growth at 10^-8 M incubated for 48 hrs by sulforhodamine B assay; format: functional; conditions: read-out: Activity; in short: as §2
[9] = Growth inhibition of human Caki1 cells assessed as cell growth at 10 uM incubated for 48 hrs by sulforhodamine B assay; format: functional; conditions: CAKI-1, 48 h, read-out: Activity
In short: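 Primary screen at one dose (10 µM) across 60 human cancer cell lines. Readout was growth percent relative to untreated control and time-zero.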

[10] = Growth inhibition of human SF268 cells assessed as cell growth at 10^-4 M incubated for 48 hrs by sulforhodamine B assay; format: functional; conditions: SF-268, 48 h, read-out: Activity
SN12C [11] = experiment: Growth inhibition of human SN12C cells assessed as cell growth at 10^-5 M incubated for 48 hrs by sulforhodamine B assay; format: functional; conditions: read-out: Activity
[12] = Growth inhibition of human SW620 cells incubated for 48 hrs by sulforhodamine B assay; format: functional; conditions: SW-620, 48 h; in short: as §1
[13] = Growth inhibition of human OVCAR3 cells incubated for 48 hrs by sulforhodamine B assay; format: functional; conditions: OVCAR-3, 48 h; in short: as §1
MDA-MB-231 [14] = experiment: Growth inhibition of human MDA-MB-231 cells assessed as cell growth at 10^-8 M incubated for 48 hrs by sulforhodamine B assay; format: functional; conditions: MDA-MB-231, 48 h, read-out: Activity
U-251 [15] = experiment: Growth inhibition of human U251 cells assessed as cell growth at 10 uM incubated for 48 hrs by sulforhodamine B assay; format: functional; conditions: U-251, 48 h, read-out: Activity
[16] = Growth inhibition of human RXF393 cells assessed as cell growth at 10 uM incubated for 48 hrs by sulforhodamine B assay; format: functional; conditions: RXF 393, 48 h, read-out: Activity
Albumin = Albumin (Bos taurus, UniProt P02769); experiment: Binding affinity to bovine serum albumin assessed as red shift in emission intensity up to 20 uM by fluorescence spectroscopic analysis relative to control; format: ADME; conditions: cattle, isolated protein
In short: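 Fluorescence titration of 10 µM BSA in 0.1 M phosphate buffer pH 7.4 with compound at 0–20 µM, diluted from DMSO stocks. Excitation 280 nm, slit 10 nm, 1 cm quartz cell, 300 K. Changes in the 350 nm Trp emission, new bands near 370–373 nm and isoemissive points are read against BSA alone.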

A549 = experiment: Growth inhibition of human A549/ATCC cells assessed as cell growth at 10^-5 M incubated for 48 hrs by sulforhodamine B assay; format: functional; conditions: A549, 48 h, read-out: Activity; in short: as §3
MDA-MB-468 = experiment: Growth inhibition of human MDA-MB-468 cells incubated for 48 hrs by sulforhodamine B assay; format: functional; conditions: MDA-MB-468, 48 h; in short: as §1
[17] = Growth inhibition of human PC3 cells assessed as cell growth at 10^-8 M incubated for 48 hrs by sulforhodamine B assay; format: functional; conditions: PC-3, 48 h, read-out: Activity
[18] = Growth inhibition of human SF295 cells assessed as cell growth at 10^-4 M incubated for 48 hrs by sulforhodamine B assay; format: functional; conditions: SF-295, 48 h, read-out: Activity
[19] = Growth inhibition of human SNB75 cells assessed as cell growth at 10^-5 M incubated for 48 hrs by sulforhodamine B assay; format: functional; conditions: SNB-75, 48 h, read-out: Activity
786-0 = experiment: Growth inhibition of human 786-0 cells assessed as cell growth at 10^-6 M incubated for 48 hrs by sulforhodamine B assay; format: functional; conditions: 786-0, 48 h, read-out: Activity; in short: as §3
[20] = Growth inhibition of human Hs 578T cells assessed as cell growth at 10 uM incubated for 48 hrs by sulforhodamine B assay; format: functional; conditions: read-out: Activity
[21] = read-out: LC50 (the source's name)
[22] = read-out: pLC50 (the source's name) (converted)

Albumin, sequence (P02769 whole entry): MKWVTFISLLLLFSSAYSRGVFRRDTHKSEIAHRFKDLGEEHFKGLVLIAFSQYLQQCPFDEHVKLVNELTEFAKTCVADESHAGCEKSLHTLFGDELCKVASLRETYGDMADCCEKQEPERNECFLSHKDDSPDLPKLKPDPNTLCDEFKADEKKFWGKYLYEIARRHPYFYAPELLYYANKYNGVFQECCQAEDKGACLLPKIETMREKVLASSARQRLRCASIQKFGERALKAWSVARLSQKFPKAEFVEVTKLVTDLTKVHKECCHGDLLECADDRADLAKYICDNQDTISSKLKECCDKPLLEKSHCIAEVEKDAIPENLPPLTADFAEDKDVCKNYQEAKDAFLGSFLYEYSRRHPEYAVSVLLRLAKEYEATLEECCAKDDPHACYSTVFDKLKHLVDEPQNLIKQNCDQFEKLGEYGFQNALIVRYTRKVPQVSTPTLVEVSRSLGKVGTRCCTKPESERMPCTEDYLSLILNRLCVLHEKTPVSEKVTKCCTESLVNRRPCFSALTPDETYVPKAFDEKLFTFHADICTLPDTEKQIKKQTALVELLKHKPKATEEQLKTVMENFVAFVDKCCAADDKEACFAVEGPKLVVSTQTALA

c1ccc2[nH]c(-c3ccc(Nc4nc(N5CCCCC5)nc(N5CCOCC5)n4)cc3)nc2c1
growth at 0.1 µM (SN12C [1]): 94% | growth at 10 µM [2]: -11% | GI50 (MDA-MB-231 [3]; read-out: GI50): 2500 nM | CC50 (MDA-MB-231 [3]; [21]): > 100000 nM | TGI (MDA-MB-231 [3]; read-out: TGI): 7520 nM | GI50 (MDA-MB-231 [3]; read-out: pGI50 (converted)): 2510 nM | CC50 (MDA-MB-231 [3]; [22]): > 100000 nM | TGI (MDA-MB-231 [3]; read-out: pTGI (converted)): 7590 nM | GI50 ([4]; read-out: GI50): 2560 nM | CC50 [4, 21]: > 100000 nM | TGI ([4]; read-out: TGI): 8610 nM | GI50 ([4]; read-out: pGI50 (converted)): 2570 nM | CC50 [4, 22]: > 100000 nM | TGI ([4]; read-out: pTGI (converted)): 8510 nM | growth at 0.01 µM (U-251 [5]): 99% | growth at 10 µM (CCRF-CEM [6]): 3% | growth at 1 µM [7]: 87% | growth at 10 µM (ACHN): 9% | growth at 0.01 µM (CCRF-CEM [8]): 99% | growth at 10 µM [9]: -46.9% | growth at 100 µM [10]: -11% | growth at 10 µM (SN12C [11]): 32% | GI50 ([12]; read-out: GI50): 2340 nM | CC50 [12, 21]: 74700 nM | TGI ([12]; read-out: TGI): 5870 nM | GI50 ([12]; read-out: pGI50 (converted)): 2340 nM | CC50 [12, 22]: 74100 nM | TGI ([12]; read-out: pTGI (converted)): 5890 nM | GI50 ([13]; read-out: GI50): 2400 nM | CC50 [13, 21]: > 100000 nM | TGI ([13]; read-out: TGI): 6190 nM | GI50 ([13]; read-out: pGI50 (converted)): 2400 nM | CC50 [13, 22]: > 100000 nM | TGI ([13]; read-out: pTGI (converted)): 6170 nM | growth at 0.01 µM (MDA-MB-231 [14]): 99% | growth at 10 µM (U-251 [15]): 8.02% | growth at 10 µM [16]: -56.1% | Activity (Albumin): 25 nm | growth at 10 µM (A549): 2% | GI50 (MDA-MB-468; read-out: GI50): 2680 nM | CC50 (MDA-MB-468; [21]): > 100000 nM | TGI (MDA-MB-468; read-out: TGI): 6510 nM | GI50 (MDA-MB-468; read-out: pGI50 (converted)): 2690 nM | CC50 (MDA-MB-468; [22]): > 100000 nM | TGI (MDA-MB-468; read-out: pTGI (converted)): 6460 nM | growth at 0.01 µM [17]: 96% | growth at 100 µM [18]: -56% | growth at 10 µM [19]: 10% | growth at 1 µM (786-0): 79% | growth at 10 µM [20]: -12.6%

Clc1ccc(-c2nc(Nc3ccc(-c4nc5ccccc5[nH]4)cc3)nc(N3CCOCC3)n2)cc1
growth at 0.1 µM (SN12C [1]): 92% | growth at 10 µM [2]: -72% | GI50 (MDA-MB-231 [3]; read-out: GI50): 193 nM | TGI (MDA-MB-231 [3]; read-out: TGI): 422 nM | GI50 (MDA-MB-231 [3]; read-out: pGI50 (converted)): 195 nM | TGI (MDA-MB-231 [3]; read-out: pTGI (converted)): 417 nM | GI50 ([4]; read-out: GI50): 700 nM | CC50 [4, 21]: > 100000 nM | TGI ([4]; read-out: TGI): 3020 nM | GI50 ([4]; read-out: pGI50 (converted)): 708 nM | CC50 [4, 22]: > 100000 nM | TGI ([4]; read-out: pTGI (converted)): 3020 nM | growth at 0.01 µM (U-251 [5]): 99% | growth at 10 µM (CCRF-CEM [6]): -63% | growth at 1 µM [7]: 80% | growth at 10 µM (ACHN): -87% | growth at 0.01 µM (CCRF-CEM [8]): 98% | growth at 10 µM [9]: -93.6% | growth at 100 µM [10]: -24% | growth at 10 µM (SN12C [11]): -77% | GI50 ([12]; read-out: GI50): 186 nM | CC50 [12, 21]: 742 nM | TGI ([12]; read-out: TGI): 372 nM | GI50 ([12]; read-out: pGI50 (converted)): 186 nM | CC50 [12, 22]: 741 nM | TGI ([12]; read-out: pTGI (converted)): 372 nM | GI50 ([13]; read-out: GI50): 374 nM | CC50 [13, 21]: 3990 nM | TGI ([13]; read-out: TGI): 1370 nM | GI50 ([13]; read-out: pGI50 (converted)): 372 nM | CC50 [13, 22]: 3980 nM | TGI ([13]; read-out: pTGI (converted)): 1380 nM | growth at 0.01 µM (MDA-MB-231 [14]): 93% | growth at 10 µM (U-251 [15]): -93% | growth at 10 µM [16]: -91.1% | Activity (Albumin): 22 nm | growth at 10 µM (A549): -81% | GI50 (MDA-MB-468; read-out: GI50): 516 nM | TGI (MDA-MB-468; read-out: TGI): 1820 nM | GI50 (MDA-MB-468; read-out: pGI50 (converted)): 513 nM | TGI (MDA-MB-468; read-out: pTGI (converted)): 1820 nM | growth at 0.01 µM [17]: 98% | growth at 100 µM [18]: -10% | growth at 10 µM [19]: -91% | growth at 1 µM (786-0): -78% | growth at 10 µM [20]: -40.2%
